This is an account of results in ChEMBL document CHEMBL3232890, “Novel structural hybrids of pyrazolobenzothiazines with benzimidazoles as cholinesterase inhibitors” (Eur J Med Chem, 2014).

Each structure is given as a SMILES string. Counter-ions that a name gives are not always drawn.

In one experiment the target is Cholinesterase (Equus caballus, UniProt P81908). Put plainly: Inhibition of BuChE in equine serum using butyrylthiocholine chloride as substrate preincubated with enzyme for 10 mins prior to substrate challenge for 15 mins by Ellman's method.
Experiment [1] is described as follows: Inhibition of electric eel AChE type VI-S using acetylthiocholine iodide as substrate preincubated with enzyme for 10 mins prior to substrate challenge for 15 mins by Ellman's method. Details: species or system Electrophorus electricus. The gist of the method:
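Enzyme was EeAChE at 0.5 U/mg or equine BuChE at 3.4 U/mg, diluted in Tris-HCl with 0.1% BSA. Eight to ten serial dilutions were preincubated for 10 min at 25 °C, then incubated for 15 min at 25 °C, and read at 405 nm in triplicate. IC50 came from linear regression.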

For experiment [2], the target named is Cholinesterase (Equus caballus) (UniProt P81908). As to the kind of experiment: Inhibition of BuChE in equine serum using butyrylthiocholine chloride as substrate at 500 uM preincubated with enzyme for 10 mins prior to substrate challenge for 15 mins by Ellman's method. The gist of the method:
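The compound was added from DMSO (1% final) at 0.5 mM final. Enzyme and compound were preincubated for 10 min at 25 °C, then incubated for 15 min at 25 °C, and absorbance was read at 405 nm. Blanks lacked enzyme or substrate.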

Chain of Cholinesterase (P81908 whole entry): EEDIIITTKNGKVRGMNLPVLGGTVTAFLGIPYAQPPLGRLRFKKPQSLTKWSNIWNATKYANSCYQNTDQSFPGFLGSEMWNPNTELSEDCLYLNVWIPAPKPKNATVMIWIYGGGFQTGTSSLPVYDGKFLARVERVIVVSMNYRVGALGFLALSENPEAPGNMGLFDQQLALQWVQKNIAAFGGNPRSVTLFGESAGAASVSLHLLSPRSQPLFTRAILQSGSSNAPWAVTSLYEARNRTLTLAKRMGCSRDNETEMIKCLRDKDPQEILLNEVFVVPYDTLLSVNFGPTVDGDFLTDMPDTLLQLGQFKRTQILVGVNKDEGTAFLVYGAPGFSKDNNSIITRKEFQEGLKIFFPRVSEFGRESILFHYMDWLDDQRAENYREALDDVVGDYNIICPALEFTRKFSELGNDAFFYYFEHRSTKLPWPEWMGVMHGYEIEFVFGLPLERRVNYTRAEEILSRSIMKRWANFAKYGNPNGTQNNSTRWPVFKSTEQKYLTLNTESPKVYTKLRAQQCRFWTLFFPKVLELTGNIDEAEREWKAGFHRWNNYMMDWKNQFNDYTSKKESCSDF
Chain of Cholinesterase (Equus caballus) (P81908 whole entry): as above

The term IC50 denotes the point on the concentration scale where inhibition reaches its midpoint. A higher IC50 goes with weaker potency in that assay. In the case of `CN1c2c(nn(-c3ccc(-c4nc5cc(Cl)ccc5[nH]4)cc3)c2-c2ccccc2)-c2ccccc2S1(=O)=O`, the IC50 at Cholinesterase is 9940 nM; in experiment [1], 3020 nM.
The inhibition is the relative decrease from the control value, in per cent. Lower therefore signals a weak effect. Compound `CCOC(=O)c1ccc2[nH]c(-c3ccc(-n4nc5c(c4C)N(C)S(=O)(=O)c4ccccc4-5)cc3)nc2c1` returned an IC50 in experiment [1] of 993 nM. In addition, the inhibition in experiment [2] worked out at 29.5%.
With `Cc1c2c(nn1-c1ccc(-c3nc4cc(Br)ccc4[nH]3)cc1)-c1ccccc1S(=O)(=O)N2C`, the IC50 was found to be 49 nM on Cholinesterase and 541 nM in experiment [1].
Turning to `COc1ccc2[nH]c(-c3ccc(-n4nc5c(c4C)N(C)S(=O)(=O)c4ccccc4-5)cc3)nc2c1`, the IC50 amounted to 6920 nM against Cholinesterase and 1140 nM in experiment [1].
Take `Cc1cc2nc(-c3ccc(-n4nc5c(c4C)N(C)S(=O)(=O)c4ccccc4-5)cc3)[nH]c2cc1C`: the half-inhibitory concentration (IC50) was determined as 273 nM at Cholinesterase and 41 nM in experiment [1].
Take `COc1cc2c(cc1OC)C(=O)C(CC1CCN(Cc3ccccc3)CC1)C2` (configuration not stated) [DONEPEZIL HYDROCHLORIDE]: it took 32 nM to reach half-maximal inhibition in experiment [1] (IC50).
Turning to `COc1ccc2[nH]c(-c3ccc(-n4nc5c(c4-c4ccccc4)N(C)S(=O)(=O)c4ccccc4-5)cc3)nc2c1`, the midpoint of inhibition in experiment [1], the IC50, lay at 7130 nM. Further, the inhibition in experiment [2] was 37.3%.
Regarding `Cc1c2c(nn1-c1ccc(-c3nc4ccccc4[nH]3)cc1)-c1ccccc1S(=O)(=O)N2C`, the IC50 amounted to 43 nM on Cholinesterase and 2910 nM in experiment [1].
`CN1c2c(nn(-c3ccc(-c4nc5ccccc5[nH]4)cc3)c2-c2ccccc2)-c2ccccc2S1(=O)=O`: the IC50 against Cholinesterase was determined as 43 nM; in experiment [1], 11 nM.
Regarding `Cc1cc2nc(-c3ccc(-n4nc5c(c4-c4ccccc4)N(C)S(=O)(=O)c4ccccc4-5)cc3)[nH]c2cc1C`, the IC50 in experiment [1] was 3820 nM. For the same compound, the inhibition in experiment [2] came out at 34.1%.
On to `CN1c2c(nn(-c3ccc(-c4nc5cc(C(=O)O)ccc5[nH]4)cc3)c2-c2ccccc2)-c2ccccc2S1(=O)=O`, for which the IC50 on Cholinesterase came to 4620 nM; in experiment [1], 6110 nM.
In the same order, the values of `CCOC(=O)c1ccc2[nH]c(-c3ccc(-n4nc5c(c4-c4ccccc4)N(C)S(=O)(=O)c4ccccc4-5)cc3)nc2c1` are 180 nM and 13 nM.
As for `CN1c2c(nn(-c3ccc(-c4nc5cc(Br)ccc5[nH]4)cc3)c2-c2ccccc2)-c2ccccc2S1(=O)=O`, the IC50 against Cholinesterase worked out at 3230 nM; in experiment [1], 6900 nM.
As to `CN1c2c(nn(-c3ccc(-c4nc5cc([N+](=O)[O-])ccc5[nH]4)cc3)c2-c2ccccc2)-c2ccccc2S1(=O)=O`, in experiment [1], the IC50 amounted to 7940 nM. The compound further had an inhibition in experiment [2] of 30.7%.
Regarding `Cc1ccc2[nH]c(-c3ccc(-n4nc5c(c4-c4ccccc4)N(C)S(=O)(=O)c4ccccc4-5)cc3)nc2c1`, the IC50 in experiment [1] amounted to 122 nM. In addition, in experiment [2], the inhibition amounted to 31.8%.
`CN1c2c(nn(-c3ccc(-c4nc5cncnc5[nH]4)cc3)c2-c2ccccc2)-c2ccccc2S1(=O)=O`: the IC50 is 1330 nM against Cholinesterase and 5220 nM in experiment [1].
As to `Cc1ccc2[nH]c(-c3ccc(-n4nc5c(c4C)N(C)S(=O)(=O)c4ccccc4-5)cc3)nc2c1`, the figures for the IC50 (against Cholinesterase; in experiment [1]) were 41 nM and 7530 nM, respectively.
As for `Cc1c2c(nn1-c1ccc(-c3nc4cc(C(=O)O)ccc4[nH]3)cc1)-c1ccccc1S(=O)(=O)N2C`, the IC50 was determined as 26 nM against Cholinesterase and 1130 nM in experiment [1].
`Cc1c2c(nn1-c1ccc(-c3nc4cc([N+](=O)[O-])ccc4[nH]3)cc1)-c1ccccc1S(=O)(=O)N2C` displayed an IC50 in experiment [1] of 492 nM. The same compound registered an inhibition in experiment [2] of 38.5%.
As to `Cc1c2c(nn1-c1ccc(-c3nc4ccccc4o3)cc1)-c1ccccc1S(=O)(=O)N2C`, the IC50 against Cholinesterase was 17 nM; in experiment [1] it was 6920 nM.
For `CN(C)C(=O)Oc1cccc([N+](C)(C)C)c1` [NEOSTIGMINE], the IC50 against Cholinesterase was 49600 nM; in experiment [1], 22200 nM.
Regarding `Cc1c2c(nn1-c1ccc(-c3nc4cncnc4[nH]3)cc1)-c1ccccc1S(=O)(=O)N2C`, half-maximal inhibition in experiment [1] (IC50) required 1950 nM. In experiment [2], this compound came in with an inhibition of 35.5%.
In turn, `CN1c2c(nn(-c3ccc(-c4nc5ccccc5o4)cc3)c2-c2ccccc2)-c2ccccc2S1(=O)=O` showed an IC50 in experiment [1] of 54 nM. In experiment [2], this compound gave an inhibition of 36.5%.
In experiment [1], `Cc1c2c(nn1-c1ccc(-c3nc4cc(Cl)ccc4[nH]3)cc1)-c1ccccc1S(=O)(=O)N2C` gave an IC50 of 1020 nM. The same compound showed an inhibition in experiment [2] of 38.7%.
